# HCV NS3 hel inh = inhibitors of Hepatitis C virus NS3 helicase. hit rate 0.56% among 290,000. inhibition, % at 10.9 µM. NS3 helicase DNA unwinding, Cy5 molecular beacon fluorescence;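 active = inhibition above the mean of all tested compounds plus 3 SD, set per campaign, cut at about 35% in these data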;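 note: 0% = DMSO wells and 100% = thioflavine S control wells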
#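 Compound dosing – single dose, 10.9 µM nominal final, DMSO 0.8% final · System – NS3 helicase fragment of HCV · Buffer or medium – MOPS pH 6.5, MgCl2, DTT, Tween20, BSA · Signal – Cy5 beacon fluorescence read at start and 1 h · Also added – annealed dual-labelled DNA beacon duplex, ATP-started · Schedule – 1 h at 25 °C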
# FID counter = counter-screen for HCV NS3 helicase inhibitors: DNA intercalator displacement. DNA fluorescent intercalator displacement, fluorescence. inhibition, % at 7.9 µM. hit rate 0.17% among 290,000. AID 1845; in the data active = inhibition above about 37%;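 note: 0% = vehicle and 100% = reference compound; higher means more ethidium bromide displaced from hairpin DNA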
# HSF1 inhib = HSF1 inhibition | NIH3T3-HGL HSE-luciferase, MG132-induced, luminescence 8 h; stronger effect = lower value | activity change, negative = inhibition, % at 7.5 µM (by protocol) | hit rate 0.77% among 300,000;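 active = more than half of replicate wells show activity change below -50%, luminescence cut by over half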;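 note: luciferase reports HSF-1 transcriptional activity via heat shock element; 0% = median of DMSO wells and -100% = zero luminescence signal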
# HSF1 activator = increases HSF-1 driven luciferase reporter signal. NIH3T3-HGL HSF-1 luciferase reporter, MG132, 8 h; 100% = twice DMSO control signal. activation, % at 9 µM. hit rate 1.7% among 300,000;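 active = mean replicate activation of at least 50% with a set share of replicates each reaching 50%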;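 note: 0% = median of the neutral control wells and 100% = twice that signal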
# HSP90 inh = blocks HSP90-mediated luciferase refolding in reticulocyte lysate; Rabbit reticulocyte lysate, luciferase refolding luminescence, 3 h; hit rate 0.91% among 290,000; inhibition, % at 5.6 µM;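 active = inhibition above the screen-wide mean plus 3 SD, computed separately per campaign, cut at about 16% in these data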;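 note: 0% = DMSO wells and 100% = 60 µM geldanamycin wells; inhibitors lower the luminescence because luciferase stays unfolded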
# HCV core dimer = blocks dimerization of HCV core protein; TR-FRET GST/Flag-core106 dimerization, 1536-well; hit rate 0.33% among 300,000; inhibition, % at 5 µM;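 active = inhibition above the mean of all tested compounds plus 3 SD, set per screening campaign, cut at about 45% in these data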
#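 Test system: GST/Flag-tagged HCV core106 proteins; Medium: KF-containing HEPES buffer, pH 7.45, DTT, CHAPS, BSA; Times: compound-protein-antibody incubation 4 h at 22.5 °C; Detection: TR-FRET 671 and 617 nm emission; Benchmarks: wells lacking GST-core106 and wells with excess unlabelled core106.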
# HSP90 inh confirm = confirmation of HSP90 inhibitors; rabbit reticulocyte lysate, luciferase refolding luminescence, 3 h; inhibition, % at 5.9 µM; AID 1846; shares compounds with HSP90 inh; hit rate 64% among 2,300; in the data active = inhibition above about 18%;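 note: 0% = vehicle wells and 100% = reference inhibitor wells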
# luciferase ctr = counter-screen for HSP90 inhibitors: inhibitors of firefly luciferase; shares compounds with HSP90 inh; hit rate 48% among 2,300; inhibition, % at 5.9 µM; purified native firefly luciferase, luminescence;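 active = inhibition above the mean inhibition of all tested sample wells plus 3 SD, cut at about 10% in these data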;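 note: 0% = DMSO with luciferase and 100% = wells lacking luciferase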
# Target sequence (P08659 whole entry, looked up): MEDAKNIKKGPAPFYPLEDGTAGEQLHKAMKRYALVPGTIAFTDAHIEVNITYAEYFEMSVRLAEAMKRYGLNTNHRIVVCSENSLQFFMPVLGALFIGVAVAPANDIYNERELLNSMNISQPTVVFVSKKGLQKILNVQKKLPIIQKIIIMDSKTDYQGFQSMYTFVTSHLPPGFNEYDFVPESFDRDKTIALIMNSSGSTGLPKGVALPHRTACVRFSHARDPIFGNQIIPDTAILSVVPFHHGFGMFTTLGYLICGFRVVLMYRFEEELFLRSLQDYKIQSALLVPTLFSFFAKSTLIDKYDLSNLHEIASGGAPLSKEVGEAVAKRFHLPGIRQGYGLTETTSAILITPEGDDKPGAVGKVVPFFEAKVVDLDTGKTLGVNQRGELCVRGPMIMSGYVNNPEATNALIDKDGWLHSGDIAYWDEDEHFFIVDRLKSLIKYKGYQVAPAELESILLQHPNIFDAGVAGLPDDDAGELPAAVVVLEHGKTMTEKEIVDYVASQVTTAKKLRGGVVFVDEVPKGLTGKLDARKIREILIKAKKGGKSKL
# * hit, by the source's call; nt = no result shown. This is a sample that favours compounds with a hit; in the whole collection about 3.9% have one here.
SMILES,HCV NS3 hel inh,FID counter,HSF1 inhib,HSF1 activator,HSP90 inh,HCV core dimer,HSP90 inh confirm,luciferase ctr
COc1ccc(CCC(=O)OCC(=O)c2c(N)n(CC(C)C)c(=O)n(C)c2=O)cc1,-7,-34,-8,-13,18*,4,6,3
CN(C)S(=O)(=O)Oc1cccc(C(=O)Nc2ccc(Cl)c(Cl)c2)c1,-8,2,-16,-2,-3,1,nt,nt
COc1cc2c(cc1OC)CN(C(=O)/C=C/c1cccc([N+](=O)[O-])c1)CC2,-13,-22,-4,1,-1,-3,nt,nt
COc1ccc(-c2cc3c(=O)n(CC(=O)NCCCN4CCN(Cc5ccccc5)CC4)ncn3n2)cc1,-49,21,-19,-18,26*,-7,51*,35*
O=S(=O)(Cc1ccccc1)N(O)c1ccccc1,19,-3,2,-10,88*,-11,92*,0
CC(=O)c1sc(NC(=O)c2ccc(C(C)(C)C)cc2)nc1C,3,-5,-15,-13,30*,19,9,-5
S=C(NCCc1ccccn1)NC1CCCCC1,1,0,8,27,23*,-5,1,-11
CCOC(=O)c1sc(NC(=O)c2ccc(OC)cc2)nc1C,0,2,11,1,18*,7,28*,-6
Cc1cccc(-c2cc3nc(C)c(C)c(NCCCn4ccnc4)n3n2)c1,0,20,-2,2,19*,-3,2,-5
O=C(NC1CC1)[C@@H]1CSC2c3ccccc3C(=O)N21 (stereo partly specified),3,-4,-5,-4,0,-4,nt,nt
C/C(=N\NC(=O)c1ccoc1C)c1ccccc1,9,-9,13,36,20*,-1,-2,-22
Cc1cccn2c(=O)c3cc(C(=O)NCCc4ccccc4)c(=N)n(Cc4ccco4)c3nc12,27,-29,23,27,-2,22,nt,nt
COc1cc(C(=O)NCCCOC(C)C)ccc1OC1CCN(C(C)=O)CC1,3,-25,-8,-21,1,nt,nt,nt
CCc1ccc(/C=N/NC(=O)c2ccccn2)cc1,0,-6,13,44,23*,-1,73*,65*
O=c1c2cc(Cl)ccc2nc(-c2ccc([N+](=O)[O-])cc2)n1O,-6,-3,1,14,-3,-25,nt,nt
O=c1[nH]c(C2CCN(S(=O)(=O)c3ccc4c(c3)OCCO4)CC2)nc2c1nnn2Cc1ccc(F)cc1,-20,-37,-4,6,7,22,nt,nt
O=C(CC1C(=O)NCCN1Cc1ccccc1C(F)(F)F)NC1CCCCCC1 (stereo unspecified),-3,-45,2,5,-1,10,nt,nt
Cc1ccc(C2/C(=C(/O)c3cnn(-c4ccccc4)c3C)C(=O)C(=O)N2CCN2CCOCC2)o1 (stereo unspecified),0,-28,-8,-7,21*,-4,16,5
Nc1nc2n[nH]nc2c(=O)[nH]1,nt,nt,-1,-5,nt,1,nt,nt
CCn1c2ccccc2c2cc(NC(=O)CSc3nnc(-c4ccc(OC)cc4)n3N)ccc21,-32,-16,20,46,1,6,nt,nt
N#CC1=C(N)Oc2n[nH]c(-c3cccs3)c2C1c1cccs1 (stereo unspecified),22,-12,2,8,34*,6,-9,-8
CN(C)c1ccc(CNc2nc3ccccc3s2)cc1,-7,1,-11,-14,48*,13,73*,57*
CC(C)C(=O)N1CCN(c2ccc(NC(=O)c3ccc([N+](=O)[O-])o3)cc2Cl)CC1,-7,0,nt,nt,4,nt,nt,nt
CCOC(=O)C1CCCN(C(=O)C2CCN(S(=O)(=O)c3ccc4ccccc4c3)CC2)C1 (stereo unspecified),-7,-50,2,4,-1,5,nt,nt
O=C(NCC(=O)N(c1ccc(F)cc1)C(C(=O)NCC1CCCO1)c1ccccc1)c1ccco1 (stereo unspecified),1,-22,1,11,-1,-6,nt,nt
SMILES,HCV NS3 hel inh,FID counter,HSF1 inhib,HSF1 activator,HSP90 inh,HCV core dimer,HSP90 inh confirm,luciferase ctr
O=C(Nc1ccc(N2CCOCC2)cc1)C1CCN(S(=O)(=O)c2ccccc2F)CC1,13,-15,-9,-2,3,-3,nt,nt
CCOc1ncccc1C(=O)Oc1ccc2c(c1)OCO2,-1,-12,-6,-13,-3,-5,nt,nt
COc1ccc(N(C)C(=O)Nc2ccc3nsnc3c2)cc1,11,-2,6,47,21*,nt,0,-12
O=C(NCc1ccccn1)c1cccc(NS(=O)(=O)c2ccccc2)c1,nt,nt,-1,-7,nt,0,nt,nt
Cc1ccc(Nc2nc(-c3sc(N)nc3C)cs2)cc1,-10,4,-7,-6,39*,nt,-2,-18
O=C(Nc1ccc(N2CCCC2)cc1)c1cccc(Cl)c1Cl,5,-3,0,5,3,-13,nt,nt
CN(C)/C=C1/Sc2ccccc2C1=O,9,3,0,-16,21*,-1,-2,-16
CCC(=O)Nc1ccc2oc(-c3cccc(C)c3)nc2c1,-10,-18,nt,nt,24*,0,40*,35*
Cc1[nH]c2ccccc2c1-c1csc(NC(=O)CSCC(=O)O)n1,14,-24,-5,30,3,-17,nt,nt
COc1ccc(-c2cc3nc(C)cc(N)n3n2)cc1,6,0,28,43,42*,3,61*,41*
Cc1cc2ccccc2n1CCNC(=O)c1ccccc1,-12,-12,0,-6,40*,-8,51*,-3
CN(C)c1ccc(/C=C/c2nc3ccccc3s2)cc1,8,-4,-80*,-82,76*,-6,92*,90*
COc1ccc(C(=O)Nn2c(SCC(=O)NCC3CCCO3)nc3ccccc3c2=O)cc1 (stereo unspecified),-3,-8,-66*,-68,63*,2,78*,72*
COc1ccc(C(=O)Nn2c(SCC(=O)NCc3ccccc3)nc3ccccc3c2=O)cc1,0,-5,-61*,-68,68*,0,50*,49*
COc1cccc(/C=C2\SC(=O)NC2=O)c1OCc1ccc(C(=O)O)cc1,4,-21,1,12,23*,6,-6,-16
O=c1oc(Nc2cccc(F)c2)nc2ccccc12,1,2,13,12,18*,12,2,-14

# Compound activity: PubChem BioAssay, several laboratories
